Measured values as given in ChEMBL document CHEMBL4715825, “Synthesis and biological evaluations of marine oxohexadecenoic acids: PPARα/γ dual agonism and anti-diabetic target gene effects” (Eur J Med Chem, 2018).
Active and inactive are the calls of the source. The calls are words filed in the database; no cut-off is given here.

Experiments:
[1] = Cytotoxicity against African green monkey COS-1 cells assessed as cell viability at EC50 concentration for PPAR activation assay by LDH assay; format: cell-based; settings: chlorocebus aethiops, read-out: Activity
Method in brief: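 Assayed in the same COS-1 cultures as the Gal4-LBD PPAR reporter assays. Lactate dehydrogenase released into the medium was measured with a commercial kit per the maker's protocol. Absorbance was read at 492/750 nm.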

[2] = Cytotoxicity against African green monkey COS-1 cells assessed as cell viability at EC50 concentration for PPAR activation assay by XTT assay; format: cell-based; settings: chlorocebus aethiops, read-out: Activity
Method in brief: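 Run on COS-1 cells treated in parallel with the Gal4-LBD PPAR reporter assays. Metabolic NAD(P)H flux was measured by kit XTT assay per the maker's protocol. Absorbance was read at 450/690 nm.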

[3] = molecular target: T1, Peroxisome proliferator-activated receptor gamma (Homo sapiens) (UniProt P37231); experiment: Agonist activity at human PPARgamma in 8 day differentiated human SGBS cells assessed as decrease in TNF gene expression at 2 uM incubated for 24 hrs by SYBR-green based qPCR analysis
T1 sequence (whole entry): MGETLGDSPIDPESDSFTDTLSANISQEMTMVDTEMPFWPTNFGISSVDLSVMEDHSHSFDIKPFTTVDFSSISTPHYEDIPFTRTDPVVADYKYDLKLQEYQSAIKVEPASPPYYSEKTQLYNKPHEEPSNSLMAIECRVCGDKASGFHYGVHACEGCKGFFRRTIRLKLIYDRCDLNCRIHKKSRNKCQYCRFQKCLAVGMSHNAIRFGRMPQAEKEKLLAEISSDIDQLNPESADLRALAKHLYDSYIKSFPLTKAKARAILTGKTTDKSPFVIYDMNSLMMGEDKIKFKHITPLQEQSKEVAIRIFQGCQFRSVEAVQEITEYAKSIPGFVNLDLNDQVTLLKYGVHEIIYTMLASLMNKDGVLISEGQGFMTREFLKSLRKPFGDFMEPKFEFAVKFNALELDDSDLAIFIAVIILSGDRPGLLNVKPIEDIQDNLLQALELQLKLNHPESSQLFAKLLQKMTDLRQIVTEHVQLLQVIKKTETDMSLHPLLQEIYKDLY

[4] = molecular target: T1, Peroxisome proliferator-activated receptor gamma (Homo sapiens); experiment: Agonist activity at human PPARgamma in 8 day differentiated human SGBS cells assessed as decrease in CXCL1 gene expression at 2 uM incubated for 24 hrs by SYBR-green based qPCR analysis
[5] = molecular target: T1, Peroxisome proliferator-activated receptor gamma (Homo sapiens); experiment: Agonist activity at human PPARgamma in 8 day differentiated human SGBS cells assessed as decrease in CXCL5 gene expression at 2 uM incubated for 24 hrs by SYBR-green based qPCR analysis
[6] = molecular target: T1, Peroxisome proliferator-activated receptor gamma (Homo sapiens); experiment: Agonist activity at human PPARgamma in 8 day differentiated human SGBS cells assessed as decrease in IL-1 beta gene expression at 2 uM incubated for 24 hrs by SYBR-green based qPCR analysis
[7] = molecular target: T1, Peroxisome proliferator-activated receptor gamma (Homo sapiens); experiment: Agonist activity at human PPARgamma in 8 day differentiated human SGBS cells assessed as decrease in […] gene expression at 2 uM incubated for 24 hrs by SYBR-green based qPCR analysis
[8] = molecular target: T2, Peroxisome proliferator-activated receptor alpha (Homo sapiens, UniProt Q07869); experiment: Agonist activity at recombinant human PPARalpha LBD (168 to 468 residues) expressed in African green monkey COS-1 cells incubated for 18 hrs by luciferase reporter gene assay; format: cell-based
T2 sequence (Q07869 whole entry): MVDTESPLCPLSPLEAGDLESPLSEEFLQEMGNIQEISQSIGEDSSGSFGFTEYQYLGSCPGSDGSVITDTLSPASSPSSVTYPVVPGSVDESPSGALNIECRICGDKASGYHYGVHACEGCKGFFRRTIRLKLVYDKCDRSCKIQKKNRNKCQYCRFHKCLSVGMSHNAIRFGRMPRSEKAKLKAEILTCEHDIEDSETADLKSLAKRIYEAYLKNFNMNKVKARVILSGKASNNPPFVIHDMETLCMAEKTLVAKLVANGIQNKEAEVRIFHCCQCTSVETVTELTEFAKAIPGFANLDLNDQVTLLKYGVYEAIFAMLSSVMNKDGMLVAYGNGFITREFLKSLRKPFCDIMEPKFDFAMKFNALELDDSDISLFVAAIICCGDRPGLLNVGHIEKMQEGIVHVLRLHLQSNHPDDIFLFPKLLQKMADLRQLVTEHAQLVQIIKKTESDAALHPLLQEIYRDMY
Method in brief: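 Transient Gal4 one-hybrid assay in COS-1 cells (7×10^4 per well), transfected 24 h after seeding. Plasmids were Gal4-DBD fused to the human nuclear receptor LBD, a 5×UAS-SV40 luciferase reporter and pRL-CMV Renilla control. Ligand in DMSO (final 0.1%) was added 5 h post-transfection. Dual-luciferase activity was read after 18 h, expressed as RLU, from three biological replicates in quadruplicate.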

Activity [3]	Activity [4]	Activity [5]	Activity [6]	Activity [7]	EC50 [8]	Structure (SMILES)	viability [1]	viability [2]
inactive	inactive	inactive	inactive	inactive	–	CN(CCOc1ccc(CC2SC(=O)NC2=O)cc1)c1ccccn1 (configuration not stated) [ROSIGLITAZONE]	> 95%	> 95%
–	–	–	–	–	35 µM	CCCCCCCCCCCCCCCC(=O)O [PALMITIC ACID]	> 95%	> 90%
–	–	–	–	–	–	Cc1cccc(Nc2cc(Cl)nc(SCC(=O)O)n2)c1C [PIRINIXIC ACID]	> 95%	> 95%
